IC50 and inhibition data for nine molecules are collected here from ChEMBL document CHEMBL2086267, “Discovery of N6-phenyl-1H-pyrazolo[3,4-d]pyrimidine-3,6-diamine derivatives as novel CK1 inhibitors using common-feature pharmacophore model based virtual screening and hit-to-lead optimization” (Eur J Med Chem, 2012).

pIC50: −log10 of the molar value.

As a reminder, the pIC50 is the IC50 on a negative log10 scale, so that one unit is a factor of ten. What is called inhibition is the change of the read-out against control, counted positive when it falls. Higher therefore signals a response far below the control.

In experiment [1] the target is T1, Casein kinase I isoform alpha (Homo sapiens, UniProt P48729). The experiment can be described thus: Inhibition of CK1 using KRRRALS(p)VASLPGL as substrate after 40 mins by scintillation counter.
Target sequence in this assay (P48729 whole entry, canonical isoform): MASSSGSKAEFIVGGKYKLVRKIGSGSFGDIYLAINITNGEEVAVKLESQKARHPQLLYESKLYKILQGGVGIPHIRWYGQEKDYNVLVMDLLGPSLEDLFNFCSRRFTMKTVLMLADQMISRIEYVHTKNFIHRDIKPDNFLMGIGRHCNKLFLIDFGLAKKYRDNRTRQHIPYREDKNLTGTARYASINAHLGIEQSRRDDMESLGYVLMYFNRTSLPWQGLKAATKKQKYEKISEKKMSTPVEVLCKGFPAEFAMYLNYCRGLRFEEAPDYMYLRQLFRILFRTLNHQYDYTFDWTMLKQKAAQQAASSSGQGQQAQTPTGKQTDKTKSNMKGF
The target in experiment [2] is Serine/threonine-protein kinase mTOR (Homo sapiens) (UniProt P42345). The experiment can be described thus: Inhibition of mTOR at 10 uM. The procedure, abridged:
(§1)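 Kinase inhibition was tested through a commercial kinase profiling service. Each assay was run twice and mean activity calculated.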

Experiment [3] concerns the target T1, Casein kinase I isoform alpha. Put plainly: Inhibition of CK1 using KRRRALS(p)VASLPGL as substrate at 10 uM after 40 mins by scintillation counter. The procedure, abridged: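 Radiometric CK1 assay with substrate KRRRALS(p)VASLPGL and [γ-³³P]ATP plus 10 mM Mg acetate, in 20 mM MOPS, 1 mM EDTA, 0.01% Brij-35 and 5% glycerol. Reactions were spotted onto P30 filtermat, washed three times for 5 min in 75 mM phosphoric acid and once in methanol, dried, then scintillation counted. Run twice; mean activity reported.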
Target sequence in this assay (P48729 2-337 limits assumed): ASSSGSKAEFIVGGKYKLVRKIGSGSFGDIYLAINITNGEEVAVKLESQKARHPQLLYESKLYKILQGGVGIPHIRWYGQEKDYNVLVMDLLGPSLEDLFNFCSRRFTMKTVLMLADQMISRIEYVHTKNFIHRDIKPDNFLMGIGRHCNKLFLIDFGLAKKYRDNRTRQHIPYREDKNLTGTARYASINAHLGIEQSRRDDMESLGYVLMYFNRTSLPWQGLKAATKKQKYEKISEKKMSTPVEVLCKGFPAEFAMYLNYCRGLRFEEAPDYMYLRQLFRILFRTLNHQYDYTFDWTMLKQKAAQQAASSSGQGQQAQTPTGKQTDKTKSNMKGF

For experiment [4], the target named is Serine/threonine-protein kinase PLK1 (Homo sapiens) (UniProt P53350). The experiment can be described thus: Inhibition of Plk1 at 10 uM. The procedure, abridged: as §1
Experiment [5] deals with Epidermal growth factor receptor (Homo sapiens) (UniProt P00533). Put plainly: Inhibition of EGFR at 10 uM. The procedure, abridged: as §1
Experiment [6] has as its target Vascular endothelial growth factor receptor 2 (Homo sapiens) (UniProt P35968). The experiment can be described thus: Inhibition of KDR at 10 uM. The procedure, abridged:
as §1

Experiment [7] concerns the target Platelet-derived growth factor receptor alpha (Homo sapiens) (UniProt P16234). Put plainly: Inhibition of PDGFRalpha at 10 uM. The procedure, abridged:
as §1

The target in experiment [8] is Tyrosine-protein kinase receptor UFO (Homo sapiens) (UniProt P30530). Put plainly: Inhibition of Axl at 10 uM. The procedure, abridged:
as §1

Experiment [9] has as its target Receptor-type tyrosine-protein kinase FLT3 (Homo sapiens) (UniProt P36888). The experiment can be described thus: Inhibition of Flt3 at 10 uM. Summed up:
as §1

The target of experiment [10] is ALK tyrosine kinase receptor (Homo sapiens) (UniProt Q9UM73). The experiment can be described thus: Inhibition of ALK at 10 uM. Summed up:
as §1

In experiment [11] the target is Hepatocyte growth factor receptor (Homo sapiens) (UniProt P08581). Put plainly: Inhibition of Met at 10 uM. The procedure, abridged:
as §1

In experiment [12] the target is Fibroblast growth factor receptor 2 (Homo sapiens) (UniProt P21802). Put plainly: Inhibition of FGFR2 at 10 uM. Summed up:
as §1

Experiment [13] addresses Cyclin-dependent kinase 1 (Homo sapiens) (UniProt P06493). The experiment can be described thus: Inhibition of CDK1 at 10 uM. Summed up:
as §1

Experiment [14] addresses Glycogen synthase kinase-3 alpha (Homo sapiens) (UniProt P49840). The experiment can be described thus: Inhibition of GSK3alpha at 10 uM. Summed up:
as §1

Platelet-derived growth factor receptor alpha (Homo sapiens), sequence (P16234 whole entry): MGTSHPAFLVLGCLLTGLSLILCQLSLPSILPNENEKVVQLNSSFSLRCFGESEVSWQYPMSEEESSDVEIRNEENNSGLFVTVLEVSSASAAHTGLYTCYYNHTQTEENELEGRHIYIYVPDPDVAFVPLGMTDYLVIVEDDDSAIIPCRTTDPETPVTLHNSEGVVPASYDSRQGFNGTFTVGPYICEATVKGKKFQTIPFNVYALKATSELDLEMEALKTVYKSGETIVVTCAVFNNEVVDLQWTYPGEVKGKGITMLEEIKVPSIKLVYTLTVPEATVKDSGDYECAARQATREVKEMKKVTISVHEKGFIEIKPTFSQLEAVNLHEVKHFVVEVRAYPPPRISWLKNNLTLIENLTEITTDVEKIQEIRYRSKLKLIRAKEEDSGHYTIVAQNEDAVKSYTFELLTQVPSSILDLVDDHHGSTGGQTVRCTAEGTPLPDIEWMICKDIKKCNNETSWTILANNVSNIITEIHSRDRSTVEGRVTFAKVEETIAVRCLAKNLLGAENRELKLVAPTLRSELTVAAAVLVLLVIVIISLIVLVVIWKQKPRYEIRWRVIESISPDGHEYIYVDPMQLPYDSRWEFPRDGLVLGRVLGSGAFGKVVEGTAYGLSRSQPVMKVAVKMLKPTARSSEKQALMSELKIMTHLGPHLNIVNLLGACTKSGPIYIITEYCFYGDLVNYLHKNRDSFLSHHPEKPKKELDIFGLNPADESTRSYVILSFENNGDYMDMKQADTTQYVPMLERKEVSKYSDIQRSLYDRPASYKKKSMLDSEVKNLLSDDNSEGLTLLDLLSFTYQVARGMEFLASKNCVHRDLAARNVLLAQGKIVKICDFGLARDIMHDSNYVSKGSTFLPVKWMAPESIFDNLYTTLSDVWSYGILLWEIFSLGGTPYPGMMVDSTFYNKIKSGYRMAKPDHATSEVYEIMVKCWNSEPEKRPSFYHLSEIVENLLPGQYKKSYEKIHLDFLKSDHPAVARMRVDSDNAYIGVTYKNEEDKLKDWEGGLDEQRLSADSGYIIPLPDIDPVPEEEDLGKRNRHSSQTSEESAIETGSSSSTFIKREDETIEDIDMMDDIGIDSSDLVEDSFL
Receptor-type tyrosine-protein kinase FLT3 (Homo sapiens), sequence (P36888 whole entry): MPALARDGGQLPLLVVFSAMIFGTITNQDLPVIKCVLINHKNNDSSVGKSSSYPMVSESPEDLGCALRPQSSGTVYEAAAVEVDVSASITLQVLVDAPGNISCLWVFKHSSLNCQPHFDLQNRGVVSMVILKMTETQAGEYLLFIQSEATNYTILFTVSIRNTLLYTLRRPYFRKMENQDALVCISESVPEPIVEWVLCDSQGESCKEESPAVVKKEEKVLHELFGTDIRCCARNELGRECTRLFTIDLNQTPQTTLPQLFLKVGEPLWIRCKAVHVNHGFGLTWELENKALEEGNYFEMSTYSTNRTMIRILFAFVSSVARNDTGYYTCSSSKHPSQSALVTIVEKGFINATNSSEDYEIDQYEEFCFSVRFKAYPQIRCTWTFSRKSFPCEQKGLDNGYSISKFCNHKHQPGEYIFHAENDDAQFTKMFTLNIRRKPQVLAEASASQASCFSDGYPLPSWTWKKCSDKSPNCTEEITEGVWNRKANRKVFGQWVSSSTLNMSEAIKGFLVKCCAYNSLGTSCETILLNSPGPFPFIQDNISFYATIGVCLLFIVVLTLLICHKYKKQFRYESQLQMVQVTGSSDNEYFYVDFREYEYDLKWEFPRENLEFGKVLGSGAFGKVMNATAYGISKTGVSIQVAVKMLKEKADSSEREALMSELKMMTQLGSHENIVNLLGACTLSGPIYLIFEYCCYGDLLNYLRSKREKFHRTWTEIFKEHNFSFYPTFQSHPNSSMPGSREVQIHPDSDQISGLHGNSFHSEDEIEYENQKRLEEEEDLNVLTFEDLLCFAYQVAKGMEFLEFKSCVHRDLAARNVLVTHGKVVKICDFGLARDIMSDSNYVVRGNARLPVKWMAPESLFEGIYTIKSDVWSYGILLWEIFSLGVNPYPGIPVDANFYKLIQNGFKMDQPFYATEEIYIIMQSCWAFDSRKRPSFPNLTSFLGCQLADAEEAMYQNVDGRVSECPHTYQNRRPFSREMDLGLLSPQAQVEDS
Vascular endothelial growth factor receptor 2 (Homo sapiens), sequence (P35968 whole entry): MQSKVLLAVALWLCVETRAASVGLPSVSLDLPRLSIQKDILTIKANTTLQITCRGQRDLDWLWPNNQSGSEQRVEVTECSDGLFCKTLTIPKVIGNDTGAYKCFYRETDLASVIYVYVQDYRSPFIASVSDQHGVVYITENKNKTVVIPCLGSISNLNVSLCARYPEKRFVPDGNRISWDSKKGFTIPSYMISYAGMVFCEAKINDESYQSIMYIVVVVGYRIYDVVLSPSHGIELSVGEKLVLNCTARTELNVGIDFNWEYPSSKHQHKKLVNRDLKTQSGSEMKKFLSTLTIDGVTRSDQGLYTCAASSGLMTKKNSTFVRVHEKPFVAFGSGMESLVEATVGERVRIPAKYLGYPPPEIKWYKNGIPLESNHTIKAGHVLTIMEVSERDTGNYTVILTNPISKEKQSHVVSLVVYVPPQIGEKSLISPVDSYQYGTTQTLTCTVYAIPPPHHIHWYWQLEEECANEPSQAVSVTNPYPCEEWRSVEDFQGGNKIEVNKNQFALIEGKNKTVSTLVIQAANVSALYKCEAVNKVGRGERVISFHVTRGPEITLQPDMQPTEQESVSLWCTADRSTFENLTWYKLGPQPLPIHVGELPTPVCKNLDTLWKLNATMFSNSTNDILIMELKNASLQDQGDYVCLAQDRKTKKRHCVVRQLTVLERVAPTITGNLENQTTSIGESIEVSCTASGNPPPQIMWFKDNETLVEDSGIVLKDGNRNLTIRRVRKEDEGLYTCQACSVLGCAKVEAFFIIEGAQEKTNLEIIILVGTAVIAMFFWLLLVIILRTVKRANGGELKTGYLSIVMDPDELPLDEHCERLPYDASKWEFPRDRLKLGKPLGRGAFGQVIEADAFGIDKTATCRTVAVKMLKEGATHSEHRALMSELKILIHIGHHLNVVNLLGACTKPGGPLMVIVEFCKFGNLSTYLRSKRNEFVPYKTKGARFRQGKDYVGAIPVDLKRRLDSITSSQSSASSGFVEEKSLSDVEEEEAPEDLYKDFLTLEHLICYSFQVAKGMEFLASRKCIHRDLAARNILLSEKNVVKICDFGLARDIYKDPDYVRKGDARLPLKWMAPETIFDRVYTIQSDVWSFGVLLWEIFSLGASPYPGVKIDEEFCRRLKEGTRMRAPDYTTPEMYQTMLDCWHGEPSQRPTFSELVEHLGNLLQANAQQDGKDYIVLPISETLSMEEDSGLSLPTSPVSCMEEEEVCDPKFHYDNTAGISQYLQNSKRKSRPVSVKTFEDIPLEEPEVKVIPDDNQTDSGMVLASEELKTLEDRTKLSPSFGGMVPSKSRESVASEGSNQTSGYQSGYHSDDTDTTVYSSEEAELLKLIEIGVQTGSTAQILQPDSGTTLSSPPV
Cyclin-dependent kinase 1 (Homo sapiens), sequence (P06493 whole entry, looked up): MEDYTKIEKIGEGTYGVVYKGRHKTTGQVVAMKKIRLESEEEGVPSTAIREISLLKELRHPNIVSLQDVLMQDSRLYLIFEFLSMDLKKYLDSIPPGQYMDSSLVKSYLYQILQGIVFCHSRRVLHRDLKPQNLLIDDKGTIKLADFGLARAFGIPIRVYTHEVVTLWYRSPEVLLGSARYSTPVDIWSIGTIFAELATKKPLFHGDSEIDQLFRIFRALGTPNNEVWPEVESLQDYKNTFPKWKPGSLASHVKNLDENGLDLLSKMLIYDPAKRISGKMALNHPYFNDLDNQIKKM
Glycogen synthase kinase-3 alpha (Homo sapiens), sequence (P49840 2-483 limits assumed): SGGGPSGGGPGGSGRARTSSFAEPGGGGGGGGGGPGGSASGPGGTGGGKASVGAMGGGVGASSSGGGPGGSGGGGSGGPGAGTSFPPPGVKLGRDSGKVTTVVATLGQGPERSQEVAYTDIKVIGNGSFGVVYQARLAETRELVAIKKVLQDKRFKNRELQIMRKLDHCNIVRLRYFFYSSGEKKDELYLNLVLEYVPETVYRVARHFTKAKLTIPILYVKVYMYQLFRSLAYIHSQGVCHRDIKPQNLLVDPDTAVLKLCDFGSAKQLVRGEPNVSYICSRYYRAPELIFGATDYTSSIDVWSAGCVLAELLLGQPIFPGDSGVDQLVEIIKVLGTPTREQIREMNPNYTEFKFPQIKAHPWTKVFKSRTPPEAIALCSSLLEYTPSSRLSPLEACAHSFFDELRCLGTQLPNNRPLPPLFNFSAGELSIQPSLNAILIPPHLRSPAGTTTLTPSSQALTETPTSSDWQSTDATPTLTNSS

In experiment [1], `C[C@@H](NC(=O)Nc1cccc(Nc2ncc3c(N)[nH]nc3n2)c1)c1ccccc1` gave a pIC50 of 5.61.
The same measure, in the same setting: then `COc1cc(OC)c(C=C2C(O)=Nc3ccccc32)c(OC)c1` [IC261], with 6.00.
`Nc1n[nH]c2nc(Nc3cccc(NC(=O)Nc4ccc(F)c(Cl)c4)c3)ncc12`: the inhibition stood at 0% in experiment [2]; 100% in experiment [3]; 0% in [4]; 92% in [5]; 96% in experiment [6]; 82% in [7]. Besides, the inhibition in [8] stood at 46%; in experiment [9], 90%; in experiment [10], 26%; in experiment [11], 99%; in [12] it was 35%; in experiment [13], 42%. In [14], this molecule had an inhibition of 34%.
With `CC[C@H](CO)Nc1nc(Nc2cccc(-c3ccccn3)c2)c2ncn(C(C)C)c2n1`, the pIC50 in [1] was 7.85.
On the same count and under the same terms, under `Nc1n[nH]c2nc(Nc3ccc(NC(=O)Nc4ccc(F)c(Cl)c4)cc3)ncc12` stands less than 5.00; under `CC(C)(C)c1cc(NC(=O)Nc2cccc(Nc3ncc4c(N)n[nH]c4n3)c2)n[nH]1`, 6.85.
On the same count and under the same terms, under `Nc1[nH]nc2nc(Nc3cccc(NC(=O)Nc4ccc(F)c(Cl)c4)c3)ncc12` stands 7.11; under `C[C@@H](NC(=O)Nc1ccc(Nc2ncc3c(N)n[nH]c3n2)cc1)c1ccccc1`, less than 5.00.
With `NCCNS(=O)(=O)c1ccc(Cl)c2ccncc12`, in [1], the pIC50 is 5.00.
